Assay results published in ChEMBL document CHEMBL1156133, “Losartan-antioxidant hybrids: novel molecules for the prevention of hypertension-induced cardiovascular damage” (J Med Chem, 2009).
The source made the active and inactive calls. The calls are words filed in the database; no cut-off is given here.

Assays:
[1] = tested on: Rattus norvegicus; assay: Antihypertensive activity in Wistar rat assessed as change in blood protein level at 10 mg/kg/day, po measured after 8 weeks; assay type: functional
Outline: (§1)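 Two-month-old male Wistar rats given L-NAME in drinking water (20 mg/kg/day) for 8 weeks; from week 4, test treatments also in drinking water daily (12.00-18.00 h). Sacrificed under halothane anesthesia at 8 weeks; serum biochemical parameters measured by automatic analyzer. Mean ± SEM of 10 rats; nonparametric statistics.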

[2] = tested on: Rattus norvegicus; assay: Antihypertensive activity in Wistar rat assessed as decrease in L-NAME-induced collagen 1 level in vessel walls at 10 mg/kg/day, po for 4 weeks in presence of losartan; assay type: functional, organism-based
Outline: (§2)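 Male Wistar rats on L-NAME in drinking water (20 mg/kg/day) for 8 weeks, treatments in drinking water for the last 4 weeks. Thoracic aorta lysates run on SDS-PAGE and Western blotted for collagen type I, fibronectin or HNE-lysine, with β-tubulin as loading control; ECL detection, densitometry. Expressed as percent of basal; mean ± SEM of 10 experiments.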

[3] = tested on: Rattus norvegicus; assay: Antihypertensive activity in Wistar rat assessed as change in blood LDH level at 10 mg/kg/day, po measured after 8 weeks in presence of losartan; assay type: functional
[4] = tested on: Rattus norvegicus; assay: Antihypertensive activity in Wistar rat assessed as change in blood calcium level at 10 mg/kg/day, po measured after 8 weeks; assay type: functional
[5] = tested on: Rattus norvegicus; assay: Antihypertensive activity in Wistar rat assessed as change in blood glucose level at 10 mg/kg/day, po measured after 8 weeks; assay type: functional; outline: as §1
[6] = tested on: Rattus norvegicus; assay: Antihypertensive activity in Wistar rat assessed as decrease in L-NAME-induced HNE-lysine accumulation in vessel walls at 10 mg/kg/day, po for 4 weeks in presence of losartan; assay type: functional, organism-based; outline: as §2
[7] = tested on: Rattus norvegicus; assay: Antihypertensive activity in Wistar rat assessed as change in blood ALT level at 10 mg/kg/day, po measured after 8 weeks; assay type: functional
[8] = tested on: Rattus norvegicus; assay: Antihypertensive activity in Wistar rat assessed as change in blood calcium level at 10 mg/kg/day, po measured after 8 weeks in presence of losartan; assay type: functional
[9] = tested on: Rattus norvegicus; assay: Antihypertensive activity in Wistar rat assessed as change in blood creatinine level at 10 mg/kg/day, po measured after 8 weeks in presence of losartan; assay type: functional; outline: as §1
[10] = tested on: Rattus norvegicus; assay: Antihypertensive activity in Wistar rat assessed as change in blood protein level at 10 mg/kg/day, po measured after 8 weeks in presence of losartan; assay type: functional; outline: as §1
[11] = tested on: Rattus norvegicus; assay: Antihypertensive activity in Wistar rat assessed as change in blood Na+ level at 10 mg/kg/day, po measured after 8 weeks in presence of losartan; assay type: functional
[12] = tested on: Rattus norvegicus; assay: Antihypertensive activity in Wistar rat assessed as change in blood cholesterol level at 10 mg/kg/day, po measured after 8 weeks in presence of losartan; assay type: functional
[13] = tested on: Rattus norvegicus; assay: Antihypertensive activity in Wistar rat assessed as change in blood […] level at 10 mg/kg/day, po measured after 8 weeks in presence of losartan; assay type: functional
[14] = tested on: Rattus norvegicus; assay: Antihypertensive activity in Wistar rat assessed as change in blood LDH level at 10 mg/kg/day, po measured after 8 weeks; assay type: functional
[15] = tested on: Rattus norvegicus; assay: Antihypertensive activity in Wistar rat assessed as change in blood Na+ level at 10 mg/kg/day, po measured after 8 weeks; assay type: functional
[16] = tested on: Rattus norvegicus; assay: Antihypertensive activity in Wistar rat assessed as change in blood ALT level at 10 mg/kg/day, po measured after 8 weeks in presence of losartan; assay type: functional
[17] = tested on: Rattus norvegicus; assay: Antihypertensive activity in Wistar rat assessed as change in blood triglyceride level at 10 mg/kg/day, po measured after 8 weeks; assay type: functional; outline: as §1
[18] = tested on: Rattus norvegicus; assay: Antihypertensive activity in Wistar rat assessed as change in blood AST level at 10 mg/kg/day, po measured after 8 weeks in presence of losartan; assay type: functional
[19] = tested on: Rattus norvegicus; assay: Plasma concentration in po dosed Wistar rat assessed as EXP-3174 level after 4 weeks in presence of losartan; assay type: ADME, organism-based; details: in vivo, 672 h
Outline: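 Separate groups of Wistar rats dosed in drinking water for 4 weeks (n = 4-6 per group), then sacrificed and plasma analyzed by HPLC-MS/MS (triple quadrupole, electrospray), isocratic MeOH/water with 0.1% formic acid, 40 °C. Two plasma samples per animal; mean ± SEM.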

[20] = tested on: Rattus norvegicus; assay: Antihypertensive activity in Wistar rat assessed as change in blood urea level at 10 mg/kg/day, po measured after 8 weeks; assay type: functional; outline: as §1
[21] = tested on: Rattus norvegicus; assay: Antihypertensive activity in Wistar rat assessed as change in blood triglyceride level at 10 mg/kg/day, po measured after 8 weeks in presence of losartan; assay type: functional; outline: as §1
[22] = tested on: Rattus norvegicus; assay: Antihypertensive activity in Wistar rat assessed as change in blood creatinine level at 10 mg/kg/day, po measured after 8 weeks; assay type: functional; outline: as §1
[23] = tested on: Rattus norvegicus; assay: Antihypertensive activity in Wistar rat assessed as change in blood cholesterol level at 10 mg/kg/day, po measured after 8 weeks; assay type: functional
[24] = tested on: Rattus norvegicus; assay: Antihypertensive activity in Wistar rat assessed as change in blood glucose level at 10 mg/kg/day, po measured after 8 weeks in presence of losartan; assay type: functional; outline: as §1
[25] = tested on: Rattus norvegicus; assay: Antihypertensive activity in Wistar rat assessed as change in blood AST level at 10 mg/kg/day, po measured after 8 weeks; assay type: functional
[26] = tested on: Rattus norvegicus; assay: Antihypertensive activity in Wistar rat assessed as decrease in L-NAME-induced fibronectin content in vessel walls at 10 mg/kg/day, po for 4 weeks in presence of losartan; assay type: functional, organism-based; outline: as §2
[27] = tested on: Rattus norvegicus; assay: Antihypertensive activity in Wistar rat assessed as change in blood […] level at 10 mg/kg/day, po measured after 8 weeks; assay type: functional
[28] = tested on: Rattus norvegicus; assay: Antihypertensive activity in Wistar rat assessed as change in blood urea level at 10 mg/kg/day, po measured after 8 weeks in presence of losartan; assay type: functional; outline: as §1
[29] = tested on: VSMC; assay: Displacement of [125I]angiotensin II from angiotensin 2 receptor in Wistar rat VSMC cells by gamma-counter; assay type: cell-based; design: concentration or dose not given beside the values
Outline: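 Rat aortic VSMC (collagenase-derived primary cultures, passages 3-5) resuspended in Tris-glucose-NaCl buffer pH 7.4 at 0.5 μg/μL protein; 125 μg protein incubated 45 min with 0.15 nM 125I-angiotensin II plus compound. Bound separated by centrifugation, pellet washed with cold 0.15 M NaCl, gamma counted; nonspecific binding with 10^-4 M angiotensin II.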

[30] = tested on: Rattus norvegicus; assay: Antihypertensive activity in Wistar rat assessed as normalization of L-NAME-induced heart weight at 30 mg/kg/day, po for 4 weeks in presence of L-NAME; assay type: functional, organism-based
Outline: (§3)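 L-NAME (20 mg/kg/day, drinking water, 8 weeks) hypertensive two-month-old male Wistar rats; treatments in drinking water daily for the last 4 weeks. Systolic pressure by tail-cuff in conscious animals. At sacrifice heart weighed (corrected to body weight); aortic rings from descending thoracic aorta, formaldehyde-flushed, media thickness by planimetry. Mean ± SEM of 10 rats.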

[31] = tested on: Rattus norvegicus; assay: Antihypertensive activity in L-NAME-induced Wistar rat assessed as decrease in blood calcium level at 30 mg/kg/day, po for last 4 weeks measured after 8 weeks; assay type: functional
Outline: (§4)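 Two-month-old male Wistar rats given L-NAME in drinking water (20 mg/kg/day) for 8 weeks. From week 4, treatment is given daily in drinking water during 12.00–18.00 h, at the dose stated in the line. Ten rats per group. Sacrificed under halothane between 9.00 and 10.00 h. Serum is measured on an automatic analyzer. Mean ± SEM, nonparametric statistics.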

[32] = tested on: Rattus norvegicus; assay: Antihypertensive activity in L-NAME-induced Wistar rat assessed as decrease in blood cholesterol level at 30 mg/kg/day, po for last 4 weeks measured after 8 weeks; assay type: functional; outline: as §4
[33] = tested on: Rattus norvegicus; assay: Antihypertensive activity in Wistar rat assessed as normalization of L-NAME-induced fibronectin content in vessel walls at 30 mg/kg/day, po for 4 weeks in presence of losartan; assay type: functional, organism-based; outline: as §2
[34] = tested on: Rattus norvegicus; assay: Antihypertensive activity in L-NAME-induced Wistar rat assessed as decrease in blood creatinine level at 30 mg/kg/day, po for last 4 weeks measured after 8 weeks; assay type: functional; outline: as §4
[35] = tested on: Rattus norvegicus; assay: Antihypertensive activity in L-NAME-induced Wistar rat assessed as decrease in blood protein level at 30 mg/kg/day, po for last 4 weeks measured after 8 weeks; assay type: functional; outline: as §4
[36] = Antioxidant activity assessed as inhibition of oxidation of chromogen (ABTS) measured per mmol/L of product by total antioxidant assay; assay type: functional
Outline: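 Total antioxidant status kit: inhibition of ABTS oxidation by metmyoglobin and hydrogen peroxide, followed at 600 nm absorbance; antioxidant ability proportional to absorbance reduction, expressed as mM. Compounds tested at 1 mmol/L.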

[37] = tested on: Rattus norvegicus; assay: Antihypertensive activity in Wistar rat assessed as normalization of L-NAME-induced aorta thickness at 10 mg/kg/day, po for 4 weeks; assay type: functional, organism-based; outline: as §3
[38] = tested on: Rattus norvegicus; assay: Antihypertensive activity in Wistar rat assessed as normalization of L-NAME-induced systolic blood pressure at 10 mg/kg/day, po for 4 weeks; assay type: functional, organism-based; details: Artery; outline: as §3
[39] = tested on: Rattus norvegicus; assay: Antihypertensive activity in L-NAME-induced Wistar rat assessed as decrease in blood triglyceride level at 30 mg/kg/day, po for last 4 weeks measured after 8 weeks; assay type: functional; outline: as §4
[40] = tested on: Rattus norvegicus; assay: Antihypertensive activity in L-NAME-induced Wistar rat assessed as decrease in blood urea level at 30 mg/kg/day, po for last 4 weeks measured after 8 weeks; assay type: functional; outline: as §4
[41] = tested on: Rattus norvegicus; assay: Antihypertensive activity in Wistar rat assessed as normalization of L-NAME-induced HNE-lysine accumulation in vessel walls at 30 mg/kg/day, po for 4 weeks in presence of losartan; assay type: functional, organism-based; outline: as §2
[42] = tested on: Rattus norvegicus; assay: Antihypertensive activity in Wistar rat assessed as normalization of L-NAME-induced systolic blood pressure at 30 mg/kg/day, po for 4 weeks; assay type: functional, organism-based; details: Artery; outline: as §3
[43] = tested on: Rattus norvegicus; assay: Antihypertensive activity in L-NAME-induced Wistar rat assessed as decrease in blood ALT level at 30 mg/kg/day, po for last 4 weeks measured after 8 weeks; assay type: functional; outline: as §4
[44] = tested on: Rattus norvegicus; assay: Antihypertensive activity in L-NAME-induced Wistar rat assessed as decrease in blood LDH level at 30 mg/kg/day, po for last 4 weeks measured after 8 weeks; assay type: functional; outline: as §4
[45] = tested on: Rattus norvegicus; assay: Antihypertensive activity in L-NAME-induced Wistar rat assessed as decrease in blood glucose level at 30 mg/kg/day, po for last 4 weeks measured after 8 weeks; assay type: functional; outline: as §4
[46] = tested on: Rattus norvegicus; assay: Antihypertensive activity in L-NAME-induced Wistar rat assessed as decrease in blood Na+ level at 30 mg/kg/day, po for last 4 weeks measured after 8 weeks; assay type: functional; outline: as §4
[47] = tested on: Rattus norvegicus; assay: Antihypertensive activity in Wistar rat assessed as normalization of L-NAME-induced collagen 1 level in vessel walls at 30 mg/kg/day, po for 4 weeks in presence of losartan; assay type: functional, organism-based; outline: as §2
[48] = tested on: Rattus norvegicus; assay: Antihypertensive activity in L-NAME-induced Wistar rat assessed as decrease in blood AST level at 30 mg/kg/day, po for last 4 weeks measured after 8 weeks; assay type: functional; outline: as §4
[49] = tested on: Rattus norvegicus; assay: Antihypertensive activity in L-NAME-induced Wistar rat assessed as decrease in blood […] level at 30 mg/kg/day, po for last 4 weeks measured after 8 weeks; assay type: functional; outline: as §4

SMILES: O=C(O)CCc1ccc(O)c(O)c1 [DIHYDROCAFFEIC ACID]
- Activity [1]: 5.2 g/dL
- Activity [2]: Active
- Activity [3]: 610 IU/L
- Activity [4]: 8.8 mg/dL
- Activity [5]: 170 mg/dL
- Activity [6]: Active
- Activity [7]: 24 IU/L
- Activity [8]: 8.5 mg/dL
- Activity [9]: 0.44 mg/dL
- Activity [10]: 4 g/dL
- Activity [11]: 148 mmol/L
- Activity [12]: 54 mg/dL
- Activity [13]: 4.2 mmol/L
- Activity [14]: 591 IU/L
- Activity [15]: 148 mmol/L
- Activity [16]: 22 IU/L
- Activity [17]: 70 mg/dL
- Activity [18]: 93 IU/L
- concentration [19]: 19.4 nM
- Activity [20]: 27 mg/dL
- Activity [21]: 69 mg/dL
- Activity [22]: 0.47 mg/dL
- Activity [23]: 58 mg/dL
- Activity [24]: 168 mg/dL
- Activity [25]: 77 IU/L
- Activity [26]: Active
- Activity [27]: 4.1 mmol/L
- Activity [28]: 24 mg/dL

SMILES: CCCCc1ncc(COC(=O)CCc2ccc(O)c(O)c2)n1Cc1ccc(-c2ccccc2-c2nnn[nH]2)cc1
- Activity [29]: 60%
- Activity [30]: Active
- Activity [31]: 8.6 mg/dL
- Activity [32]: 55 mg/dL
- Activity [33]: Active
- Activity [34]: 0.43 mg/dL
- Activity [35]: 4.5 g/dL
- Activity [36]: 0.31 mmol/L
- Activity [37]: inactive
- Activity [38]: inactive
- Activity [39]: 60 mg/dL
- Activity [40]: 24 mg/dL
- Activity [41]: Active
- Activity [42]: Active
- Activity [43]: 25 IU/L
- Activity [44]: 600 IU/L
- Activity [45]: 149 mg/dL
- Activity [46]: 151 mmol/L
- Activity [47]: Active
- Activity [48]: 85 IU/L
- Activity [49]: 4.4 mmol/L
